Assay outcomes as filed in PubChem BioAssay.
NPY-Y2 antag – NPY-Y2 receptor antagonists, primary screen, cell-based | Neuropeptide Y receptor type 2 (Homo sapiens), P49146 | NPY-Y2 expressing cells, antagonist mode | inhibition, % at 2.7 µM | 140,000 tested, 0.99% active;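 further: 0% = vehicle with agonist challenge and 100% = reference antagonist with challenge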
NPY1 pot ag – NPY-Y1 receptor potentiators or agonists, primary screen, cell-based. Neuropeptide Y receptor type 1 (Homo sapiens), P25929. NPY-Y1 expressing cells, potentiator/agonist activation. activation, % at 3.6 µM. 220,000 tested, 0.37% active. AID 1304, 2008; in the data active means activation above about 33%, passing the limit was not always enough;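 further: cells stimulated with NPY at EC10 then isoproterenol at EC100; 0% = low agonist plus stimulus and 100% = saturating agonist plus stimulus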
EP2 mod – EP2 receptor modulators, cAMP readout, primary screen, cell-based, HTRF cAMP, PGE2 stimulation. EP2-expressing cells, cAMP HTRF FRET, PGE2 co-stimulation. 260,000 tested, 0.83% active. induction, % at 25 µM. AID 940, 2007. Prostaglandin E2 receptor EP2 subtype (Homo sapiens), P43116;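 active means compounds whose cAMP rise, as percent of the full-agonist control response, exceeds 60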;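 further: rat C6 glioma line stably carrying human EP2 under a CMV promoter; the protocol text gives 20 µM as final concentration; 100% = response of wells given 1 µM PGE2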
Target sequence (P43116 whole entry, looked up): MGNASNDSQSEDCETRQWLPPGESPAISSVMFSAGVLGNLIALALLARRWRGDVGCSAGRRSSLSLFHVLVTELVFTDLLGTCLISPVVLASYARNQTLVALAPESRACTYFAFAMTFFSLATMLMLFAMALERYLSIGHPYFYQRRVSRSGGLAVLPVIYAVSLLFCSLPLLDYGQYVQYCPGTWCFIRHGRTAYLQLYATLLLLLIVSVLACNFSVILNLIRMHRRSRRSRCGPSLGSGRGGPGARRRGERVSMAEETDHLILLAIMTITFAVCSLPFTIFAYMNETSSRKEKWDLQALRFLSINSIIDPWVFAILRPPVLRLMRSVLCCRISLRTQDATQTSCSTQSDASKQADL
NPY-Y1 antag – NPY-Y1 receptor antagonists, primary screen, cell-based; Neuropeptide Y receptor type 1 (Homo sapiens), P25929; HEK293-CNG Y1 cells, membrane potential fluorescence; NPY at EC95, then isoproterenol; inhibition, % at 3.6 µM; 200,000 tested, 1% active;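 active means inhibition above the campaign mean inhibition of all tested compounds plus 3 SD, cut at about 20% in these data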;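 further: 0% = DMSO wells given NPY plus isoproterenol and 100% = isoproterenol alone without NPY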
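material = HEK293 cells with Y1 receptor plus CNG channel | also added = NPY 25 nM then isoproterenol 1 µM plus Ro 20-1724 25 µM | schedule = dye 3 h, compound 60 min room temperature, stimulation 45 min | measured by = membrane potential fluorescence | benchmarks = high control isoproterenol alone, low control NPY with isoproterenol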
NPY-Y2 PAM-ag – NPY-Y2 potentiators or agonists, primary screen, cell-based; cells expressing NPY-Y2, potentiator/agonist read-out; activation, % at 3.6 µM; 220,000 tested, 0.45% active; in the data active means activation above about 27%;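 further: cells stimulated with NPY near EC25 plus isoproterenol at EC100; 0% = vehicle plus submaximal agonist and 100% = vehicle plus saturating agonist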
EP2 antag – human EP2 receptor antagonists, primary screen, TR-FRET cAMP, C6 glioma cells | inhibition, % at 25 µM | C6 glioma cells expressing human EP2; cells stimulated with saturating PGE2 | 260,000 tested, 0.52% active;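 active means percent inhibition above 40 after rounding to a whole number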;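 further: rat C6 glioma host cells with rolipram phosphodiesterase inhibitor present; the protocol text gives 20 µM as final concentration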
NPY1 antag conf – NPY-Y1 receptor antagonists, retest of hits, confirmation, HEK293-CNG cells, membrane potential fluorescence, triplicate | 1,200 tested, 21% active | cAMP; NPY challenge against isoproterenol-raised cAMP | shares compounds with NPY-Y1 antag | inhibition, % at 3.6 µM | AID 1254, 2008; in the data active means inhibition above about 20%;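 further: 0% = vehicle with agonist plus stimulus and 100% = stimulus alone without agonist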
NPY2 antag ctr – NPY-Y2 receptor antagonists, selectivity check, confirmation, counter-screen for NPY-Y1 antagonist project, HEK293-CNG cells, membrane potential fluorescence, triplicate; shares compounds with NPY-Y1 antag; inhibition, % at 3.6 µM; antagonism; cells given NPY, then isoproterenol; AID 1255, 2008; 1,200 tested, 28% active;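 further: 0% = DMSO with agonist challenge and 100% = reference antagonist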
Active calls of the source: *; . = not tested or not shown. Compounds with a hit are over-represented: about 2.8% of the library has one in this group of screens. Unless noted, no stated cut-off is given here; in the data, active means inhibition above about 17%; inactive means the rest.

SMILES | NPY-Y2 antag | NPY1 pot ag | EP2 mod | NPY-Y1 antag | NPY-Y2 PAM-ag | EP2 antag | NPY1 antag conf | NPY2 antag ctr
O=C(NC(=S)NCc1ccccc1)c1ccc2c(c1)OCO2 | 9 | -12 | 2 | 21* | -7 | 5 | 9 | 9
Clc1ccc(-n2nnnc2-c2cnc(-c3ccncc3)nc2-c2cccs2)cc1 | 15 | -58 | -78 | 34* | -30 | 6 | 14 | 18*
CCOC(=O)CSc1nnc(COc2ccc(Cl)cc2)o1 | . | . | -123 | . | . | 24 | . | .
COc1ccc(CN2C(=O)c3ccccc3C2C(=O)NC2CCC(C)CC2)c(OC)c1 (centres undefined) | . | -1 | -3 | 23* | -20 | 7 | 3 | 5
O=C(c1ccc(Cl)cc1)C1CCCN(Cc2cccn2-c2ccccn2)C1 (centres undefined) | . | -38 | -77 | 59* | -1 | 8 | 32* | 31*
NC(=O)COC(=O)CSc1ccc2ccccc2c1 | . | -39 | 36 | 22* | -34 | 11 | 17 | 14
CO/N=C(\c1nonc1N)N1CCN(c2ccc(Cl)cc2[N+](=O)[O-])CC1 | 13 | 2 | -32 | 24* | -2 | . | 16 | 9
Clc1ccc(-c2csc(=Nc3cccnc3)n2CCCn2ccnc2)cc1Cl | 16 | -54 | -7 | 29* | -4 | 11 | 19 | 14
CC1Cc2ccccc2N1C(=S)NC(=O)c1ccc(Cl)cc1Cl (centres undefined) | 7 | -18 | 7 | 25* | 1 | 5 | 1 | 3
COc1ccc(C[C@H]2CN3C(=NC[C@@H]3Cc3ccccc3)N2CCNC(=O)CCC2CCCCC2)cc1 | . | -15 | -27 | 33* | -42 | 6 | 35* | 36*
CCOc1ccccc1CN1CCN(Cc2cccc3nonc23)CC1CCO (centres undefined) | . | 19 | 14 | 29* | 1 | 11 | 3 | 6
C[C@@H]1CN(C(=O)c2nc3ccc(Cl)cn3c2CNCC[C@@H]2C[C@@H]3C=C[C@H]2C3)C[C@H](C)O1 | . | 1 | 19 | 24* | -16 | 4 | 17 | 15
CC(C)C(NC1C=CS(=O)(=O)C1)C(=O)N[C@@H]1CCC(=O)N[C@H]1[C@@H]1CC=CCC1 (some centres undefined) | . | . | -8 | . | . | 2 | . | .
Cc1ccccc1Nc1scc(-c2ccc(Cl)cc2)[n+]1-c1ccccc1C | . | -6 | 34 | 36* | -4 | 4 | 9 | 11
CCC(C)NC(=S)N(Cc1cc2cc(C)ccc2n2nnnc12)C1CCCCC1 (centres undefined) | . | . | 37 | . | . | 17 | . | .
CC(C)CCN1CCN(Cc2cc(F)ccc2-n2cccn2)CC1CCO (centres undefined) | . | -5 | -5 | 10 | -2 | 6 | . | .
Cc1ccc2nc(Cl)nc(-c3ccccc3)c2c1 | . | -19 | 52 | 7 | -16 | 9 | . | .
COc1ccc(C(=O)N2CCCC(c3ccnc4cc(C)nn34)C2)cc1OC (centres undefined) | . | . | -15 | . | . | . | . | .
Cc1cc(C(=O)CSc2nc3ccccc3[nH]2)c(C)n1CC1CCCO1 (centres undefined) | 5 | -45 | -36 | 26* | 9 | 0 | 42* | 16
Cc1cc(NS(=O)(=O)c2ccc(NC(=O)c3ccccc3)cc2)nc(C)n1 | . | . | -34 | . | . | 12 | . | .
CCOC(=O)c1c(C)n(-c2ccc(C)cc2)c2ccc(OCC(O)CNCCCO)cc12 (centres undefined) | . | -71 | -29 | 29* | -56 | 13 | 36* | 41*
COC(=O)CSc1ccc(C#N)c(SCC(=O)OC)c1 | 1 | 3 | 24 | -1 | 0 | -6 | . | .
COCCn1nnnc1C(C(C)C)N(Cc1cc2cc3c(cc2[nH]c1=O)OCCO3)C1CCCCC1 (centres undefined) | . | . | -3 | . | . | 10 | . | .
Cc1ccccc1OCCN(C#N)c1nc(N(C)C)nc(N(C)C)n1 | . | -51 | 55 | 28* | -28 | 9 | 12 | 19*
Cn1c(Oc2ccccc2NCc2cccc(Br)c2)cc(=O)n(C)c1=O | 5 | -12 | 24 | 25* | -9 | 7 | 11 | 6
SMILES | NPY-Y2 antag | NPY1 pot ag | EP2 mod | NPY-Y1 antag | NPY-Y2 PAM-ag | EP2 antag | NPY1 antag conf | NPY2 antag ctr
CCC(C)Sc1nc2c(c(=O)[nH]1)C(c1cccs1)C1=C(CCCC1=O)N2 (centres undefined) | . | 7 | 3 | 22* | 1 | 5 | 3 | 9
COc1ccc(C(c2c(C)n(C)n(-c3ccccc3)c2=O)c2c(C)n(C)n(-c3ccccc3)c2=O)cc1O | . | 14 | 5 | 56* | -7 | 5 | -1 | 0
COc1ccc(/C(C)=C2\SC(=S)N(CCC(=O)O)C2=O)cc1 | 13 | -34 | 35 | 23* | -42 | 9 | 10 | 6
Cc1cccc(CC(=O)N2CCC(c3ncncc3-c3ccncc3)CC2)c1 | . | . | -31 | . | . | . | . | .
CC(C)(C)C1CCc2onc(C(=O)Nc3cccc(O)c3)c2C1 (centres undefined) | 3 | -11 | 43 | 6 | 1 | 25 | . | .
COC(=O)c1sc(NC(=O)c2c(F)cccc2F)c(C#N)c1C | . | 6 | -22 | -7 | 2 | 6 | . | .
COc1ccc(CC(=O)NC2CCN(CC(=O)Nc3ccc4c(c3)CCC4)CC2)cc1OC | . | . | -32 | . | . | 8 | . | .
CC(=O)N(C)C(c1ccc(N(C)C)cc1)c1nnnn1-c1c(C)cccc1C (centres undefined) | 6 | -11 | 12 | 24* | 0 | 6 | 11 | 4
O=S(=O)(N1CCCCC1)n1c(Cc2ccccc2)nc2ccccc21 | 2 | 15 | 55 | 2 | 22 | 6 | . | .
Cc1cc2cc(CN(CCCO)C(=O)Nc3ccc(F)cc3)c(=O)[nH]c2cc1C | . | . | -74 | . | . | 14 | . | .
Cc1ccc(-n2cc(CNCCc3ncc(C)[nH]3)c(-c3ccc(F)cc3)n2)cc1 | . | -29 | -55 | 27* | -21 | 2 | 12 | 25*
O=C(C[n+]1cc(-c2ccccc2)n2c1CCCCC2)c1ccc(Cl)cc1 | 16 | -56 | 3 | 37* | -12 | 5 | 25* | 22*
Cc1nc2ccc(NC(=O)C(C)(C)C)cc2c(=O)n1Cc1ccc(Cl)cc1 | . | . | -53 | . | . | 10 | . | .
Cc1cc2nc(-c3ccc(SCC(=O)Nc4sc(C)c(C)c4C#N)nc3)[nH]c2cc1C | . | . | 3 | . | . | 18 | . | .
COC(=O)Nc1ccc(S(=O)(=O)NCc2ccccn2)cc1 | . | 6 | 30 | 41* | 8 | 4 | 5 | 0
